Assay results published in publication PMC3824626 (Bioorganic & medicinal chemistry letters, 2013).
“Also recorded” adds a separate entry of the source.

Columns and labels:
BLM helicase = BLM helicase (Homo sapiens, UniProt P54132); experiment: gel-based BLM DNA unwinding assay; type: biochemical; details: for IC50 (BLM): gel-based BLM DNA unwinding assay
[1] = kinetic aqueous solubility; type: physicochemical; details: aqueous/DMSO solubility compared with other analogs
How it was run: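 Kinetic aqueous solubility in PBS buffer, pH 7.4. It was measured by chemiluminescent nitrogen detection (CLND) at an outside laboratory and in-house by UV-Vis detection.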

WRN helicase = details: cited from earlier work
WRN = WRN (Homo sapiens, UniProt Q14191); experiment: gel-based DNA unwinding assay, WRN; type: biochemical; details: from gel-based IC50 values
WRN, sequence (Q14191 whole entry): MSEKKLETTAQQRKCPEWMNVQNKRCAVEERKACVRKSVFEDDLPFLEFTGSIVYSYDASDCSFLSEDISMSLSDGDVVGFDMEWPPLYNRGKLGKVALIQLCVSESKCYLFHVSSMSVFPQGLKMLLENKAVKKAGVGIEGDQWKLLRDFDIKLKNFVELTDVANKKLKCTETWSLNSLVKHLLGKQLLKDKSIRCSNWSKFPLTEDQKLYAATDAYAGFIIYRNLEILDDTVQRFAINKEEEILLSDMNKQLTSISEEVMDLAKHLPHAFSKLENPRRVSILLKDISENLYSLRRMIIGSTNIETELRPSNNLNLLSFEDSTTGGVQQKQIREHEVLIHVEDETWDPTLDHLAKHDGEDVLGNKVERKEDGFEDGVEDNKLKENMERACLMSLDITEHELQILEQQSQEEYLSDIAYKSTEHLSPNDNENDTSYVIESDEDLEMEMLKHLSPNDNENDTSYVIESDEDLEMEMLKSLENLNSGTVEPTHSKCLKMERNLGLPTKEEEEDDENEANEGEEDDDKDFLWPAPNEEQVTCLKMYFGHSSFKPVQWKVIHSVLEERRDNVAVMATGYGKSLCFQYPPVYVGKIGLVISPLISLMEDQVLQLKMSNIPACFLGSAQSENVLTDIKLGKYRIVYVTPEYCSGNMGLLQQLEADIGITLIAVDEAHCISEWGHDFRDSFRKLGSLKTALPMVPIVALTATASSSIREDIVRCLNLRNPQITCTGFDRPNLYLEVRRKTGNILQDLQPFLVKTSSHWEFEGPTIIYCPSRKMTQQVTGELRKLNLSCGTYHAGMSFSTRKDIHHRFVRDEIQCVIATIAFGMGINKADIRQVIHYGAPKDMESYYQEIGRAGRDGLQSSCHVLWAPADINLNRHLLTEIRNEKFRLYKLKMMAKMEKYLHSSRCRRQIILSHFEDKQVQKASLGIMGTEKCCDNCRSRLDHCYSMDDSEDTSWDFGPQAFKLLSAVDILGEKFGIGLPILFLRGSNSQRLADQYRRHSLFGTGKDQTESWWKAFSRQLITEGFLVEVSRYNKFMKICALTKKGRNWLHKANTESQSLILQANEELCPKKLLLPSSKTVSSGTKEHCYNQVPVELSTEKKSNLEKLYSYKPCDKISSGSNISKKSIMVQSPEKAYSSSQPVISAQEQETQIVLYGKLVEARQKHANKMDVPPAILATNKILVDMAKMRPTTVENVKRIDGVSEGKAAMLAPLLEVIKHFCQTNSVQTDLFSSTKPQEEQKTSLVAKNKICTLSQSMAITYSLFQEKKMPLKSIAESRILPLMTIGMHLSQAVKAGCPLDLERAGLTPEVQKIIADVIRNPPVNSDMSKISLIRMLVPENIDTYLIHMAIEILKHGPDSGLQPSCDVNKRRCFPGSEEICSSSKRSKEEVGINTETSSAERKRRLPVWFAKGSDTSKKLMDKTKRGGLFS

[2] = tested on: PSNF5 cells (BLM-complemented GM08505-derived BS cells); experiment: sister chromatid exchange frequency in BLM-complemented cells; type: cell-based, human; details: cells expressing BLM (PSNF5)
BLM = BLM (Homo sapiens, UniProt P54132); experiment: fluorescence polarization analysis of BLM binding to single-stranded DNA
BLM, sequence (P54132 whole entry): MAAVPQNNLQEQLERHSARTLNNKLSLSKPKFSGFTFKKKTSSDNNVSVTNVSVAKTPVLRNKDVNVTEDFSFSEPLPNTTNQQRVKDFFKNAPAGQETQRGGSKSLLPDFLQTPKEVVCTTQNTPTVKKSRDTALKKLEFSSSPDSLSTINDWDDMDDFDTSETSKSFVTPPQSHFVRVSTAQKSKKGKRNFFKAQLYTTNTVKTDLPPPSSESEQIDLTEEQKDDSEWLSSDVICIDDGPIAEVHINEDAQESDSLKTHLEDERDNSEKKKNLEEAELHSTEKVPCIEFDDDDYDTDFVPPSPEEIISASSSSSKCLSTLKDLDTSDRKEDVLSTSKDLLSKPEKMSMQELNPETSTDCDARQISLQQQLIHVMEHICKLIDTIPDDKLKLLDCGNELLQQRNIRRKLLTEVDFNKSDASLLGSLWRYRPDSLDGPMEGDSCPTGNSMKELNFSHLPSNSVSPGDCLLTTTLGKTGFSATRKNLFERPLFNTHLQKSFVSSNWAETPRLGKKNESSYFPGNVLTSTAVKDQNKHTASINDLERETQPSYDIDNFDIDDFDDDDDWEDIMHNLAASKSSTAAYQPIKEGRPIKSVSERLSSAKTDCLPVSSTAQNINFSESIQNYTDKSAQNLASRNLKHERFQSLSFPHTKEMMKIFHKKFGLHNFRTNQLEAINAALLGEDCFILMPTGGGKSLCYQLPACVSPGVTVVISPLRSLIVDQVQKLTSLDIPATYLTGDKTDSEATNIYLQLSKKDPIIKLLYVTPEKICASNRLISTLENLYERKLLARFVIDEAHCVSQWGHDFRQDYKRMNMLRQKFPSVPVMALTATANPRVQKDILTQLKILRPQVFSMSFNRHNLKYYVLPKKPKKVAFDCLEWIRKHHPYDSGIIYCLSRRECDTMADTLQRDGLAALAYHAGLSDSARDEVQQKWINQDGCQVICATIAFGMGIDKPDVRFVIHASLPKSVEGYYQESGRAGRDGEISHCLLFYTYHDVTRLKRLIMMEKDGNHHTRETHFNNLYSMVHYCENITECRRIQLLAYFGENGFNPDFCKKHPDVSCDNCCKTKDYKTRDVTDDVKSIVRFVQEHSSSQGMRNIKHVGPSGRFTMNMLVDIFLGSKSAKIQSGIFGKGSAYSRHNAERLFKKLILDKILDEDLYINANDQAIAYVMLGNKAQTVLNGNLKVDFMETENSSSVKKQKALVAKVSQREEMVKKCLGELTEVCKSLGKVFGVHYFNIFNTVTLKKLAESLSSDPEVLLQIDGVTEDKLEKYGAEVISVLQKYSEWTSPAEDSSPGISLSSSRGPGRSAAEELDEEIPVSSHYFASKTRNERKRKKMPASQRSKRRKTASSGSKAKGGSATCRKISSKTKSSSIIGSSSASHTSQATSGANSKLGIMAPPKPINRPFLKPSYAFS

[3] = tested on: PSNG13 cells (BLM-defective GM08505-derived BS cells); experiment: sister chromatid exchange frequency in BLM-defective cells; type: cell-based, human; details: cells lacking BLM (PSNG13)
BLM ATPase activity = BLM ATPase activity (Homo sapiens, UniProt P54132); experiment: BLM ATPase kinetic analysis; type: biochemical
BLM ATPase activity, sequence (P54132 whole entry): as above
How it was run: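 Michaelis–Menten analysis of BLM ATPase activity with and without test compound, replotted as a Lineweaver–Burk double-reciprocal plot. Each point is the mean ± SD of quadruplicate determinations, and the data shown represent three independent experiments.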

BLM-positive cells = details: cited from earlier work
[4] = tested on: sister chromatid exchanges; details: cited from earlier work

BLM helicase, sequence (P54132 whole entry): as above

IC50 (BLM) (BLM helicase) | Compound | other results
completely inactive | O=C(Nc1ccc(Cl)c(Cl)c1)Nc1ncc(-c2ccncc2)s1 [Compound 6c] | 
weakly active or inactive | N#C/N=C(/Nc1ccc(F)c(C(F)(F)F)c1)Nc1nnc(-c2ccncc2)s1 [Compound 7f] | 
loss of activity | O=C(Nc1ccc(Cl)c(Cl)c1)Nc1ccc(-c2ccncc2)s1 [Compound 6a] | 
weakly active or inactive | N=C(Nc1ccc(Cl)c(Cl)c1)Nc1nnc(-c2ccncc2)s1 [Compound 7b] | 
 | O=c1c(Nc2ccc(Cl)c(Cl)c2)c(Nc2nnc(-c3ccncc3)s2)c1=O [Compound 7g] | solubility (in words) [1]: not improved over (1)
good activity | O=C(Nc1ccc(-n2ccnc2)c(F)c1)Nc1nnc(-c2ccncc2)s1 [Compound 35] | 
good activity | N#Cc1cc(NC(=O)Nc2nnc(-c3ccncc3)s2)ccc1-c1ccc[nH]1 [Compound 36] | 
loss of activity | O=C(Nc1ccc(Cl)c(Cl)c1)Nc1nnc(-c2ccncc2)o1 [Compound 6d] | 
 | N#Cc1cc(NC(=O)Nc2nnc(-c3ccncc3)s2)ccc1Cl [Compound 10] | solubility (in words) [1]: noticeably diminished aqueous/DMSO solubility; also recorded: diminished solubility compared with 33; improvement in potency when 3-Cl is replaced with cyano (BLM helicase; relative to compound 1, BLM gel-based IC50): 4 fold
complete loss of activity | CN(C(=O)Nc1ccc2ccccc2c1)c1nnc(-c2ccncc2)s1 [Compound 7h] | 
 | N#Cc1ccc(NC(=O)Nc2nnc(-c3ccncc3)s2)cc1Br [Compound 24] | solubility (in words) [1]: noticeably diminished aqueous/DMSO solubility
inactivity | O=C(Nc1ccc(Cl)c(Cl)c1)Nc1nnc(-c2ccccn2)s1 [Compound 4b] | 
 | CCCOCN1C(=O)C=CC1=O [NSC19630] | WRN helicase inhibition (WRN helicase): small molecule inhibitor of WRN helicase
drastic loss in activity | O=C(Nc1ccccc1)Nc1nnc(-c2ccncc2)s1 [Compound 9] | 
 | N#Cc1cc(NC(=O)Nc2nnc(-c3ccncc3)s2)ccc1Br [Compound 23] | solubility (in words) [1]: noticeably diminished aqueous/DMSO solubility
weakly active or inactive | O=S(=O)(Cc1ccc(Cl)c(Cl)c1)Nc1nnc(-c2ccncc2)s1 [Compound 7e] | 
drastic loss in activity | O=C(Nc1ccc(Cl)cc1)Nc1nnc(-c2ccncc2)s1 [Compound 8] | 
weakly active or inactive | O=C(Cc1ccc2ccccc2c1)Nc1nnc(-c2ccncc2)s1 [Compound 7c] | 
 | O=C(Nc1ccc(F)c(C(F)(F)F)c1)Nc1nnc(-c2ccncc2)s1 [ML216] | antiproliferative activity (BLM-positive cells): selective antiproliferative activity in BLM-positive cells; induction of sister chromatid exchanges [4]: induce sister chromatid exchanges
inactivity | O=C(Nc1ccc(Cl)c(Cl)c1)Nc1nnc(-c2ccccc2)s1 [Compound 4a] | 

Compound | IC50 (BLM) (BLM helicase) | other results
N#Cc1cc(NC(=O)Nc2nnc(-c3ccncc3)s2)ccc1-c1cn[nH]c1 [Compound 33] | comparable activity to the probe compound | selectivity for BLM over WRN (WRN): greater than 6 fold; induction of SCEs [2]: significant and dose-dependent induction of SCEs; displacement of DNA binding to BLM versus related DNA helicases (BLM): selective displacement of DNA binding to BLM over related DNA helicases; inhibition of BLM binding to single-stranded DNA (BLM): dose-dependent inhibition; induction of SCEs [3]: no further increase in SCEs; mode of BLM inhibition (BLM ATPase activity; Lineweaver-Burk double reciprocal plot): non-ATP competitive BLM inhibitor; effect on apparent Km of BLM ATPase activity (BLM ATPase activity; single-stranded oligonucleotide as DNA effector): does not affect the apparent Km value
O=C(Nc1nnc(-c2ccncc2)s1)Oc1ccc2ccccc2c1 [Compound 7d] | weakly active or inactive | 
